# Screening data (PubChem BioAssay)
# Most compounds without a hit are left out; they make up all but 1.4% or so of the library.
# Dyrk1A ADPGlo = Dyrk1A (rat) kinase inhibition; Q63470; ADP-Glo luminescence, NFATc1 peptide; inhibition, % at 12.5 µM; 310,000 compounds, 0.43% hits; AID 504441; in the data active = inhibition above about 50%
# CAL PDZ FP-1 = inhibitors of human CAL PDZ peptide binding. AID 504414. purified CAL PDZ, TMR-peptide fluorescence polarization, 1 h. Q9HD26. 330,000 compounds, 0.02% hits. inhibition, % at 20 µM;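 active = highest replicate inhibition of at least 40%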
#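 Material: tagged CAL PDZ domain; buffer or medium: 25 mM sodium phosphate pH 7.4, 150 mM NaCl, TCEP, IgG, Thesit; compound dosing: single point, 20 µM; schedule: 1 h incubation at room temperature before polarization reading; measured by: FP readout, S and P plane fluorescence; read-out basis: percent inhibition from loss of millipolarization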
# PvdQ inh = blocks Pseudomonas aeruginosa PvdQ acylase activity; purified PvdQ acylase, fluorescence plate reader; inhibition, % at 10 µM; 340,000 compounds, 0.063% hits; in the data active = inhibition above about 30%, passing the limit was not always enough
# CDK5 p35 inh = blocks human CDK5/p35 kinase activity | Recombinant CDK5/p35, ADP-Glo luminescence, 60 min | inhibition, % at 10 µM | 330,000 compounds, 0.01% hits | AID 488839;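 active = highest replicate inhibition of at least 50% and at least 75% of replicates reaching 50%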
# Target sequence (Q00535 whole entry, looked up): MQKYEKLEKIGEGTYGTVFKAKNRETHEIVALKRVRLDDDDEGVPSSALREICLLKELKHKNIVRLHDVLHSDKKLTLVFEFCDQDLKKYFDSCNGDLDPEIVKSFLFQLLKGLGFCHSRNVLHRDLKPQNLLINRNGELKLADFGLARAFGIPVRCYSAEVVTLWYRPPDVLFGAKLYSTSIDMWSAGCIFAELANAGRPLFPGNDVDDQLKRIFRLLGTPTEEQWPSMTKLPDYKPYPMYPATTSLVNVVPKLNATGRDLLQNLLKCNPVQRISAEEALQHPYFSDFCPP
# Target sequence (Q15078 whole entry, looked up): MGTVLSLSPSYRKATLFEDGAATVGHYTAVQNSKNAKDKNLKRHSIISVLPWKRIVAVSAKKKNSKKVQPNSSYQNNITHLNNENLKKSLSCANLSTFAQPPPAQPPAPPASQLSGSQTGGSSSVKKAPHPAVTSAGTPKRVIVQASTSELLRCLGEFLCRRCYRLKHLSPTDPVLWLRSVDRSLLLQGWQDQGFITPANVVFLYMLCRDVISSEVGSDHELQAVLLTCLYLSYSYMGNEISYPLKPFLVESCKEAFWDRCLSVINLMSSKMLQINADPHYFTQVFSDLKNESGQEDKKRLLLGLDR
# CAL PDZ FP-2 = CAL PDZ (human) peptide binding inhibition; 300,000 compounds, 0.92% hits; purified CAL PDZ, TMR-peptide fluorescence polarization, 1 h; AID 602252; inhibition, % at 24.9 µM; Q9HD26;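 active = mean inhibition of at least 30% with at least half of replicates also reaching 30%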
# TbMetRS inhib = Trypanosoma brucei MetRS inhibition. purified T. brucei MetRS, ATP depletion, Kinase-Glo luminescence. inhibition, % at 11.9 µM. 360,000 compounds, 0.4% hits. AID 624268;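 active = inhibition above a per-plate cutoff of the control wells' mean inhibition plus 3 SD, cut at about 5.5% in these data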
#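 Assay system: T. brucei methionyl-tRNA synthetase, purified | Medium: HEPES buffer with MgCl2, KCl, DTT, spermine, BSA, pyrophosphatase | Compound: 11.9 µM single point | Incubation: 15 min enzyme-compound preincubation, 2 h reaction, 10 min detection, 25 °C | Measured by: Kinase-Glo luciferase luminescence reporting remaining unconsumed ATP | Measure: % inhibition normalized to control-well medians | Replication: Singlicate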
# Hits are given with their value; - = inactive; . = no result given.
SMILES,Dyrk1A ADPGlo,CAL PDZ FP-1,PvdQ inh,CDK5 p35 inh,CAL PDZ FP-2,TbMetRS inhib
COc1cccc(C(NC(C)=O)c2nc(-c3cccc(C#N)c3)cs2)c1 (stereo unspecified),.,.,.,.,.,-
CCc1nc2c(OCc3ccc(C(F)(F)F)cc3)cccn2c1N(C)C(=O)c1ccncc1,.,.,.,.,.,-
N#Cc1ccccc1S(=O)(=O)N1CCN(C(=O)CN(Cc2ccco2)Cc2cccs2)CC1,.,.,.,.,.,-
COc1ccccc1CC(=O)NCc1nn(-c2ccccc2)nc1C,.,-,-,-,65,-
Cc1cccnc1C(NC(=O)C1CCN(CCCOc2ccc(F)cc2)CC1)c1ccccc1 (stereo unspecified),.,.,.,.,.,-
COc1ccc(CN2CCNC(=O)C2CC(=O)N(C)CCC2CCOCC2)cc1OC (stereo unspecified),-,-,-,-,93,-
COc1ccc(NC(=O)c2cc(C3CCCCN3C(=O)CCCc3ccccc3)on2)c(C)c1 (stereo unspecified),.,.,.,.,.,-
COc1cc(/C=N/NC(=O)Nc2cccc3nsnc23)cc(OC)c1OC,-,-,-,-,-,-
COC(=O)[C@@]12C[C@@H](CC(=O)NCCCCc3ccccc3)C(=O)N(Cc3cccc4ccccc34)C1=CCC(C)(C)C2,.,.,.,.,.,-
Nc1ccccc1-n1cccc1,.,-,-,-,31,-
COc1cccc(OCCCCN2CC(C)OC(C)C2)c1 (stereo unspecified),-,-,-,-,42,-
Cc1cc(C)cc(C(O)c2ncc(-c3ccccc3Cl)[nH]2)c1 (stereo unspecified),.,.,.,.,.,-
CCOc1ccc(CN2CCN(Cc3cccn3-c3cccnc3)CC2CCO)cc1 (stereo unspecified),-,-,-,-,78,-
COc1ccc(Cn2cc(CN3CC(N(C)C)CS3(=O)=O)nn2)cc1 (stereo unspecified),.,.,.,.,.,-
O=C(Nc1ccc2c(c1)OCO2)c1cc(C2CCCCN2C(=O)c2ccccc2)on1 (stereo unspecified),.,.,.,.,.,-
COc1ccc(Nc2c(C3CC3)nc3nc(C)cc(C)n23)cc1,.,.,.,.,.,-
CC(C)(C)NC(=O)C1CC1(c1ccccc1)c1ccccc1 (stereo unspecified),-,.,-,-,46,-
CCCCn1nnc(NC(=O)c2ccc([N+](=O)[O-])cc2Cl)n1,-,-,-,-,67,-
CCOC(=O)C1=C[C@@H](C(C)(C)C)N(S(=O)(=O)c2ccc(C)cc2)[C@H]1c1ccc(Cl)c(Cl)c1,.,.,.,.,.,-
O=C(NCc1cccnc1)/C(=C/c1ccc(-c2cccc(C(F)(F)F)c2)o1)NC(=O)c1ccccc1,-,-,-,-,42,-
O=C1c2ccccc2C(=O)N1COc1ccc(S(=O)(=O)N2CCOCC2)cc1[N+](=O)[O-],-,-,-,-,50,-
Nc1nc2c(ncn2[C@@H]2O[C@H](CNCc3cnc(N4CCOCC4)s3)[C@@H](O)[C@H]2O)c(=O)[nH]1,.,.,.,.,.,-
COCc1cn(CC(=O)c2sc(NC(=O)C(C)(C)C)nc2C)nn1,.,.,.,.,.,-
CCNc1nc(SCC(N)=O)nc2sc3c(c12)CCN(C)C3,-,-,-,-,-,-
CN(C)C(=O)CN1c2cccc3cccc(c23)S1(=O)=O,-,-,-,-,31,-
SMILES,Dyrk1A ADPGlo,CAL PDZ FP-1,PvdQ inh,CDK5 p35 inh,CAL PDZ FP-2,TbMetRS inhib
COc1ccccc1NC(=O)C1CCN(C(=O)NCc2ccccc2)CC1,-,-,-,-,56,-
CC(NCc1ccc2c(c1)OCO2)C(=O)NC1CCCCC1 (stereo unspecified),-,-,-,-,-,-
CC(=NNC(=S)N1CCN(c2ccccn2)CC1)c1nccs1,-,-,-,-,-,-
COc1ccc(CNC(=O)CN(c2ccccc2OC)S(=O)(=O)c2cccs2)cc1,.,-,-,-,-,-
Cc1ccccc1CN1C(=O)CN(S(C)(=O)=O)CC1(C)C(=O)Nc1ccc2c(c1)OCCO2 (stereo unspecified),.,.,.,.,.,-
CCCCOCCCNC(=O)C[C@@H]1C[C@@]2(C(=O)OCC)CCCC=C2N(Cc2ccc3c(c2)OCO3)C1=O,.,.,.,.,.,-
O=C(NCc1ccccc1)c1cc2ccccc2oc1=O,-,-,-,-,67.9,-
CCc1noc(C)c1C(=O)N(CCOC)c1c(N)n(CC(C)C)c(=O)[nH]c1=O,-,-,-,-,38,-
CSc1ccccc1C(=O)NCCCn1ccnc1,-,-,-,-,61,-
COc1cc(C(=O)NCCNC(=O)C2CCCNC2=O)cc(OC)c1OC (stereo unspecified),.,-,-,-,40,-
CN(C)c1ccc(-c2csc(C(O)c3cccc(Cl)c3)n2)cc1 (stereo unspecified),.,.,.,.,.,-
NC(c1csc(Nc2ncccn2)n1)c1ccccc1Cl (stereo unspecified),.,.,.,.,.,-
O=S(=O)(c1ccc(Cl)cc1)N1CCCC1c1nc(-c2ccc(Cl)cc2)no1 (stereo unspecified),-,-,-,-,-,-
CCOc1cc(N2CCOCC2)c(OCC)cc1NC(=O)COC(=O)c1ccc([N+](=O)[O-])o1,-,-,-,-,92,-
CCC(C(=O)NC(C)(C)C)n1c(-c2ccc3c(c2)OCO3)nc2ccccc21 (stereo unspecified),.,.,.,.,.,-
O=C(CCc1c[nH]c2ccccc12)Nc1ccc(S(=O)(=O)Nc2ncccn2)cc1,-,-,-,-,33,-
C[C@@H]1CN([C@H](C)CO)S(=O)(=O)c2ccc(C#CCN(C)C)cc2O[C@@H]1CN(C)Cc1ccccc1F,.,.,.,.,.,-
Cc1cc(NC(=O)CSc2nnc(-c3ccncc3)n2C)n(-c2ccccc2)n1,.,-,-,-,77.4,-
C=CCn1nc(C(=O)Nc2ccc(OC)cc2)cc1-c1sc(NC(=O)c2ccccc2)nc1C,.,.,.,.,.,-
Cc1ccccc1NC(=O)COC(=O)C1=COCCO1,-,-,-,-,-,-
Cc1cc(NC(=O)Nc2ccc(F)c(Cl)c2)no1,-,-,44,-,.,-
C=CC[C@H]1Cc2c(cccc2[N+](=O)[O-])[C@H](CC=C)N1,-,-,-,-,39,-
Cc1ccc(S(=O)(=O)NN2C(=O)/C(=C/c3cccc(F)c3)SC2=S)cc1,-,-,-,-,33,-
CCC(=O)Nc1cccc(NC(=O)c2ccc3c(c2)OCO3)c1,-,-,-,-,50,-
O=C(NNC(=O)c1ccc[nH]1)Nc1cccc(C(F)(F)F)c1,-,-,-,-,71,-
Cc1cc(C)n2nc(SCc3cccc(S(=O)(=O)N(C)C)c3)nc2n1,-,.,-,-,43,-
CC(C)(C)NC(=O)C(c1ccncc1)n1c(-c2ccc(C(F)(F)F)cc2)nc2ccccc21 (stereo unspecified),.,.,.,.,.,-
